Test results from ChEMBL document CHEMBL2440001, “Design and synthesis of novel 3,5-bis-N-(aryl/heteroaryl) carbamoyl-4-aryl-1,4-dihydropyridines as small molecule BACE-1 inhibitors” (Bioorg Med Chem, 2013).
Peptide text beside a SMILES is read from it. * marks the point of attachment. X1 = C[C@H](NC[C@H](C)N*)C(=O)N[C@@H](CCC(=O)O)C(=O)N[C@@H](Cc1ccccc1)C(=O)O

What was measured:
Beta-secretase 1 [1] = target: T1, Beta-secretase 1 (Homo sapiens, UniProt P56817); assay: Inhibition of recombinant human BACE-1 using SEVNLDAEFK as substrate at 10 uM after 90 mins by FRET assay
T1 sequence (P56817 whole entry): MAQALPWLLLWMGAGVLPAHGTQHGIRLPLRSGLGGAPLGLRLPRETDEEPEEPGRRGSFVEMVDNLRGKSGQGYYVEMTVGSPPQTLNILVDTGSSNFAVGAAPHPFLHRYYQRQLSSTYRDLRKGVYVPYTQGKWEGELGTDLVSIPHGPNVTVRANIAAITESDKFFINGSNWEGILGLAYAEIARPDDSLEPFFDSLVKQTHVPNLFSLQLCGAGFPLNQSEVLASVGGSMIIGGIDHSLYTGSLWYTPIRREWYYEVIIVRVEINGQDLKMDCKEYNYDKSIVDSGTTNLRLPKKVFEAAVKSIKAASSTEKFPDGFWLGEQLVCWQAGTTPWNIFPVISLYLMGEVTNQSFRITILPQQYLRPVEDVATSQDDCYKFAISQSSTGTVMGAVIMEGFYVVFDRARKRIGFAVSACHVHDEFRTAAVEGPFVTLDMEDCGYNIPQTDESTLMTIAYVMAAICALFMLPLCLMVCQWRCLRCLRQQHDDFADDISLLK

Beta-secretase 1 [2] = target: T1, Beta-secretase 1; assay: Inhibition of recombinant human BACE-1 using SEVNLDAEFK as substrate at 50 uM after 90 mins by FRET assay
Cavia porcellus = species: Cavia porcellus; assay: Antagonist activity at calcium channel albino guinea pig ileal longitudinal smooth muscle assessed as inhibition of KCl-induced contraction
Method in brief: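 Fasted guinea-pig ileal longitudinal smooth muscle, 2 cm segments under 0.5 g resting tension, contracted with 40 mM KCl. Compounds were added cumulatively, and relaxation was expressed as percent of control. IC30 (30% relaxation) was read graphically from the curves.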

Beta-secretase 1 [3] = target: T1, Beta-secretase 1; assay: Inhibition of recombinant human BACE-1 using SEVNLDAEFK as substrate after 90 mins by FRET assay

Row | SMILES | inhibition (Beta-secretase 1 [1]) [%] | inhibition (Beta-secretase 1 [2]) [%] | IC15 (Cavia porcellus) | IC50 (Beta-secretase 1 [3]) [µM] | IC30 (Cavia porcellus) [nM]
1 | COc1ccc(C2C(C(=O)Nc3nc(C)cs3)=C(C)NC(C)=C2C(=O)Nc2nc(C)cs2)cc1 | 44.4 | 86.3 |  |  | 
2 | CC1=C(C(=O)Nc2nc(C)cs2)C(c2ccco2)C(C(=O)Nc2nc(C)cs2)=C(C)N1 | 66.4 | 95.1 | 2.26 µM | 6.78 | 
3 | CC1=C(C(=O)Nc2nc3ccccc3s2)C(c2ccccc2)C(C(=O)Nc2nc3ccccc3s2)=C(C)N1 | 44.9 |  |  |  | 
4 | CC(C)C[C@H](NC(=O)[C@H](CC(N)=O)NC(=O)[C@@H](NC(=O)[C@@H](N)CCC(=O)O)C(C)C)C(=O)N[C@@H](C)CN[C@@H](C)C(=O)N[C@@H](CCC(=O)O)C(=O)N[C@@H](Cc1ccccc1)C(=O)O (H-EVNL-X1) |  |  |  | 0.003 | 
5 | COC(=O)C1=C(C)NC(C)=C(C(=O)OC)C1c1ccccc1[N+](=O)[O-] |  |  | 0.00202 µM |  | 9.27
6 | CC1=C(C(=O)Nc2nc(C)cs2)C(c2cccc([N+](=O)[O-])c2)C(C(=O)Nc2nc(C)cs2)=C(C)N1 | 34.8 | 70.4 |  |  | 
7 | CC1=C(C(=O)Nc2nc3ccccc3s2)C(c2cccc([N+](=O)[O-])c2)C(C(=O)Nc2nc3ccccc3s2)=C(C)N1 | 49.4 | 56.2 |  |  | 
8 | CC1=C(C(=O)Nc2nc3ccccc3s2)C(c2ccc([N+](=O)[O-])cc2)C(C(=O)Nc2nc3ccccc3s2)=C(C)N1 | 49.8 | 90.8 |  |  | 
9 | CC1=C(C(=O)Nc2nccs2)C(c2ccc([N+](=O)[O-])cc2)C(C(=O)Nc2nccs2)=C(C)N1 | 28.1 | 46.8 |  |  | 
10 | CC1=C(C(=O)Nc2nc3ccccc3s2)C(c2ccccc2[N+](=O)[O-])C(C(=O)Nc2nc3ccccc3s2)=C(C)N1 | 65.6 | 87.2 | 6.47 ×10⁻⁷ M | 4.27 | 
11 | CC1=C(C(=O)Nc2nc(C)cs2)C(c2ccc([N+](=O)[O-])cc2)C(C(=O)Nc2nc(C)cs2)=C(C)N1 | 77.2 | 88 | 4.63 µM | 4.21 | 
12 | CCOc1ccc2nc(NC(=O)C3=C(C)NC(C)=C(C(=O)Nc4nc5ccc(OCC)cc5s4)C3c3cccc([N+](=O)[O-])c3)sc2c1 | 49.1 | 94 |  |  | 
13 | CC1=C(C(=O)Nc2cc(C)on2)C(c2ccccc2[N+](=O)[O-])C(C(=O)Nc2cc(C)on2)=C(C)N1 | 12.7 | 54 |  |  | 
14 | CC1=C(C(=O)Nc2cc(C)on2)C(c2cccc([N+](=O)[O-])c2)C(C(=O)Nc2cc(C)on2)=C(C)N1 | 11.6 |  |  |  | 
15 | CC1=C(C(=O)Nc2cc(C)on2)C(c2ccc[nH]2)C(C(=O)Nc2cc(C)on2)=C(C)N1 | 24.1 | 57.4 |  |  | 
16 | CC1=C(C(=O)Nc2cc(C)on2)C(c2ccc([N+](=O)[O-])cc2)C(C(=O)Nc2cc(C)on2)=C(C)N1 | 23.5 | 43 |  |  | 
17 | CC1=C(C(=O)Nc2nc(C)cs2)C(c2ccccc2[N+](=O)[O-])C(C(=O)Nc2nc(C)cs2)=C(C)N1 | 69.4 | 95 | 1.82 µM | 4.66 | 
